Measurements published in ChEMBL document CHEMBL3739413, “Discovery of substituted-2,4-dimethyl-(naphthalene-4-carbonyl)amino-benzoic acid as potent and selective EP4 antagonists” (Bioorg Med Chem Lett, 2016).
In brackets after ≈: the same amount, converted by molar mass.

Legend:
[1] = target: T1, Prostaglandin E2 receptor EP4 subtype (Homo sapiens, UniProt P35408); experiment: Antagonist activity at human EP4 receptor
[2] = target: T1, Prostaglandin E2 receptor EP4 subtype; experiment: Antagonist activity at human EP4 receptor in HEK293 cells assessed as inhibition of PGE2-induced cAMP accumulation; format: functional, cell-based
How it was run: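 HEK293 cells; functional readout was inhibition of PGE2-induced cAMP accumulation. IC50 reported ± SEM, with number of experiments.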

[3] = target: T1, Prostaglandin E2 receptor EP4 subtype; experiment: Antagonist activity at EP4 receptor in human whole blood assessed as reversal of inhibition of PGE2 mediated LPS-induced TNF alpha production pretreated for 30 mins using 3,3',5,5' tetramethylbiphenyl-4,4'-diamine substrate measured after 20 to 24 hrs by immunoassay; format: tissue-based
How it was run: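 Pooled heparinized blood from volunteer donors (no NSAIDs or celecoxib for 48 h, no glucocorticoids for 2 weeks). Compounds added in triplicate as 7-point curves from DMSO stocks at 100× final, preincubated 30 min at 37 °C under 5% CO2. Stimulated with LPS ± PGE2 (final 10 nM), incubated 20–24 h, plasma TNFα read by ELISA at A450–A650. IC50 from sigmoidal fit, reported as geometric mean ± SD.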

[4] = target: T1, Prostaglandin E2 receptor EP4 subtype; experiment: Potency index, ratio of IC50 for CJ-023423 to IC50 for test compound against EP4 receptor in human whole blood; format: tissue-based
[5] = Drug metabolism in rat hepatic microsomes incubated for 30 mins in presence of NADPH; format: ADME, Microsome; conditions: liver microsomes, read-out: Drug metabolism
How it was run: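 Compound incubated 30 min with rat liver microsomes and NADPH; percent metabolized reported.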

[6] = Clearance in rat at 1 mg/kg, iv; format: ADME, organism-based; conditions: in vivo
How it was run: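 Rat dosed intravenously at 1 mg/kg.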

[7] = Cmax in rat at 5 mg/kg, po; format: ADME, organism-based; parameters: dose 5 mg/kg, route oral; conditions: in vivo
[8] = Tmax in rat at 5 mg/kg, po; format: ADME, organism-based; conditions: in vivo
[9] = Oral bioavailability in rat at 5 mg/kg; format: ADME, organism-based; conditions: in vivo
[10] = Ratio of Cmax in rat to IC50 for EP4 in human whole blood
[11] = target: T2, Prostaglandin E2 receptor EP1 subtype (Homo sapiens, UniProt P34995); experiment: Antagonist activity at human EP1 receptor
T2 sequence (P34995 whole entry): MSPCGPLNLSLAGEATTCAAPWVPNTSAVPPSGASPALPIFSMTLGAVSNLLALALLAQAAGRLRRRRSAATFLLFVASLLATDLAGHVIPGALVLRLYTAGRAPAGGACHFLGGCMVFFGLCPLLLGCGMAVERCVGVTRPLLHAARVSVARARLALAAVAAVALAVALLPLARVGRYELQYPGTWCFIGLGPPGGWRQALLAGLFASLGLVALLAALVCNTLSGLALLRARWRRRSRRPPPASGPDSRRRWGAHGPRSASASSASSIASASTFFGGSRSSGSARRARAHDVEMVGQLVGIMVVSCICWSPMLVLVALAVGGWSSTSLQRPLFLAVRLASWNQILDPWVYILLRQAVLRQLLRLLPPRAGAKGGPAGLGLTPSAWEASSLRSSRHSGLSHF

[12] = target: Prostaglandin E2 receptor EP2 subtype (Homo sapiens, UniProt P43116); experiment: Antagonist activity at human EP2 receptor
Prostaglandin E2 receptor EP2 subtype, sequence (P43116 whole entry): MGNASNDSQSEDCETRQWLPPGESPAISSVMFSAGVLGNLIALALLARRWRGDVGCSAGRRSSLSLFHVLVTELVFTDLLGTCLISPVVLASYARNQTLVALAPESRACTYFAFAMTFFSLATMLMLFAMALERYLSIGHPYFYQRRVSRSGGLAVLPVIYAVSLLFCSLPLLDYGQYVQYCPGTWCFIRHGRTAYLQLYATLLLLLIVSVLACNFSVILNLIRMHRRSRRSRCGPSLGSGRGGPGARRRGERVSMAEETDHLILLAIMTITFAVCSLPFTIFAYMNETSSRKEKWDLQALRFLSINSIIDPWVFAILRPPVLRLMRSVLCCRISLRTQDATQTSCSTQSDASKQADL

[13] = target: T3, Prostaglandin E2 receptor EP3 subtype (Homo sapiens, UniProt P43115); experiment: Antagonist activity at human EP3 receptor
T3 sequence (P43115 whole entry): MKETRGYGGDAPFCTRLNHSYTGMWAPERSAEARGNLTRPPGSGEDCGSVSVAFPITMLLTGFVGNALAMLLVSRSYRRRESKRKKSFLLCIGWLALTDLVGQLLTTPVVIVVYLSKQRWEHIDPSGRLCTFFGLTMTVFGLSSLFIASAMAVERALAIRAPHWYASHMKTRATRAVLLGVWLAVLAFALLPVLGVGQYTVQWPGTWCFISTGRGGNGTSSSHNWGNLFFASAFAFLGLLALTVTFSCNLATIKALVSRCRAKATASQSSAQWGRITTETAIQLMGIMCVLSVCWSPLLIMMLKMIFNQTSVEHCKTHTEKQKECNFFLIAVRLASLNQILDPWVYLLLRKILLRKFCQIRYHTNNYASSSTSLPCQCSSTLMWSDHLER

Cytochrome P450 1A2 = target: T4, Cytochrome P450 1A2 (Homo sapiens, UniProt P05177); experiment: Inhibition of CYP1A2 (unknown origin); format: ADME
T4 sequence (P05177 whole entry): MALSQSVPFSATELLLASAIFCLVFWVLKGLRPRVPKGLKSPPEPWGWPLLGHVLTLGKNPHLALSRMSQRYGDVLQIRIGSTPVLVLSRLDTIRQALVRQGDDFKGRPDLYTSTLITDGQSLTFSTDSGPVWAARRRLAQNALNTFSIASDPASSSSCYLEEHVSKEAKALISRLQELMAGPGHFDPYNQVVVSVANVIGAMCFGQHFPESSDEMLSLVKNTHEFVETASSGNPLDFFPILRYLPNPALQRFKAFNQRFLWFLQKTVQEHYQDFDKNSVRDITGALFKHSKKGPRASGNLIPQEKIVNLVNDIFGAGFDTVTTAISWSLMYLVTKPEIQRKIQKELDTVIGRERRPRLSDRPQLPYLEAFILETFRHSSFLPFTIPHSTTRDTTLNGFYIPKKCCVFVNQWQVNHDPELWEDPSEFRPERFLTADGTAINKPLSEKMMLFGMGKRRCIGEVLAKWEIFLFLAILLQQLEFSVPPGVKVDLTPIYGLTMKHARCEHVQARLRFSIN

Cytochrome P450 2B6 = target: T5, Cytochrome P450 2B6 (Homo sapiens, UniProt P20813); experiment: Inhibition of CYP2B6 (unknown origin); format: ADME
T5 sequence (P20813 whole entry): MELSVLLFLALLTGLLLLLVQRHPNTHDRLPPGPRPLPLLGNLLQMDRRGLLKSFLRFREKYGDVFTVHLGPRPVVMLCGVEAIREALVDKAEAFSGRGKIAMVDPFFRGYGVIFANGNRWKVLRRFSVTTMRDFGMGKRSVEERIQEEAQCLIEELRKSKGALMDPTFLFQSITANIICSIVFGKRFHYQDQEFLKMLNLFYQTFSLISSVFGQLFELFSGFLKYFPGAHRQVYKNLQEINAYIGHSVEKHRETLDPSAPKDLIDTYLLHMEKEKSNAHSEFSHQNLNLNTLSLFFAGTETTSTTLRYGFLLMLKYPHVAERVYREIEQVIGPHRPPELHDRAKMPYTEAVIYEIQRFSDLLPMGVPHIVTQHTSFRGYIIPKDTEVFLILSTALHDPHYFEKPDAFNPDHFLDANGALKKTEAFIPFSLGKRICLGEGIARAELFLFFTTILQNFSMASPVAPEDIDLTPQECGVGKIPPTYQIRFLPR

Cytochrome P450 2C19 = Cytochrome P450 2C19 (Homo sapiens, UniProt P33261); experiment: Inhibition of CYP2C19 (unknown origin); format: ADME
Cytochrome P450 2C19, sequence (P33261 whole entry): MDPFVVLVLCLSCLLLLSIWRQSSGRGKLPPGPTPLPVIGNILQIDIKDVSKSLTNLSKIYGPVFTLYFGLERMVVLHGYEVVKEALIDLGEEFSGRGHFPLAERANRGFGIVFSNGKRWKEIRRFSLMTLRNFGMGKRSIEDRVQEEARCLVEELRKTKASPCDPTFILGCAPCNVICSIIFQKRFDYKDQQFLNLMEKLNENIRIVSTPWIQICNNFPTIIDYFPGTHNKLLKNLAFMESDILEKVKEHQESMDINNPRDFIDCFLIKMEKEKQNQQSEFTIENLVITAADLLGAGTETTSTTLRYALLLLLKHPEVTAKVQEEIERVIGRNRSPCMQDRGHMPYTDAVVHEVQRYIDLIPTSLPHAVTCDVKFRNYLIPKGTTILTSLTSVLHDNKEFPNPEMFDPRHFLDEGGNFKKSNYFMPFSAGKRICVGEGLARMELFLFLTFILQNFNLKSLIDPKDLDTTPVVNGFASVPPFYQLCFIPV

Cytochrome P450 2C8 = target: T6, Cytochrome P450 2C8 (Homo sapiens, UniProt P10632); experiment: Inhibition of CYP2C8 (unknown origin); format: ADME
T6 sequence (P10632 whole entry): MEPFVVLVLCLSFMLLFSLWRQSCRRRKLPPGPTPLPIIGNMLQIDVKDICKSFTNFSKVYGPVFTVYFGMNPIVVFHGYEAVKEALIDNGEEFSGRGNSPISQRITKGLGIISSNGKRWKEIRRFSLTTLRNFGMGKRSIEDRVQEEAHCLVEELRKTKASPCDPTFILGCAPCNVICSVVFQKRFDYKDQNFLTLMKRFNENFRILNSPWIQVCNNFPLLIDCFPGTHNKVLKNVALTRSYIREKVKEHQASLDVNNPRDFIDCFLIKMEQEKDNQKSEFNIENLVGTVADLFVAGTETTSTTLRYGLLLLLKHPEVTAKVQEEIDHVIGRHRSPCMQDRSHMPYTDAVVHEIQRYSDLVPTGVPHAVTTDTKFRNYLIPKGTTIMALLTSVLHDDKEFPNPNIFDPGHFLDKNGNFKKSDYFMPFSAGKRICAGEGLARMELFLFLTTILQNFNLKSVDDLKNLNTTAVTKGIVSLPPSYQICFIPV

Cytochrome P450 2C9 = Cytochrome P450 2C9 (Homo sapiens, UniProt P11712); experiment: Inhibition of CYP2C9 (unknown origin); format: ADME
Cytochrome P450 2C9, sequence (P11712 whole entry): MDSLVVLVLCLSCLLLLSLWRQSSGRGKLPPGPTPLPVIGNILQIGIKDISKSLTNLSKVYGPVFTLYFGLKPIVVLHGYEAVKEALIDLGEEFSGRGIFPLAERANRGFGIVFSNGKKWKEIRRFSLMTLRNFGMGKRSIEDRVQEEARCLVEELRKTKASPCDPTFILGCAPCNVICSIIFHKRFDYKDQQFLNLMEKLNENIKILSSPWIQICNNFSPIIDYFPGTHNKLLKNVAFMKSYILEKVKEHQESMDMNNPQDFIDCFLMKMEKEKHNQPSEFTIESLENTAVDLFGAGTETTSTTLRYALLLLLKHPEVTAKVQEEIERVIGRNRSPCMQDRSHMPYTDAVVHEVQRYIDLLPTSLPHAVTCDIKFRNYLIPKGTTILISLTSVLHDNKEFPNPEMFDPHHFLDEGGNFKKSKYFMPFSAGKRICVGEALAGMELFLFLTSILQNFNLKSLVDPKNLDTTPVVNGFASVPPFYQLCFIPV

Cytochrome P450 2D6 = Cytochrome P450 2D6 (Homo sapiens, UniProt P10635); experiment: Inhibition of CYP2D6 (unknown origin); format: ADME
Cytochrome P450 2D6, sequence (P10635 whole entry): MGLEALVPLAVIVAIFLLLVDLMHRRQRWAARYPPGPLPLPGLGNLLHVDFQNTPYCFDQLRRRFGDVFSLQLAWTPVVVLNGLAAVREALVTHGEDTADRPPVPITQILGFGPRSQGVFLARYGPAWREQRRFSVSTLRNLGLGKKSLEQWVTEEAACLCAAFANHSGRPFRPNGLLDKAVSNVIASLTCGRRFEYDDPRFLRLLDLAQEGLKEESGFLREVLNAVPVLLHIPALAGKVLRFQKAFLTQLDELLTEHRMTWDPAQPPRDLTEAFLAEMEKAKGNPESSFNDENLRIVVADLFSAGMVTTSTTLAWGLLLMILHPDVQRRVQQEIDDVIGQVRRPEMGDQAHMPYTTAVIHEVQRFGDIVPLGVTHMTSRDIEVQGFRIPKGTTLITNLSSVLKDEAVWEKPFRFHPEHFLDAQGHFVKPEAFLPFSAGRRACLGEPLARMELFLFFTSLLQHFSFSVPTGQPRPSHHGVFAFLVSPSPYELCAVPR

Cytochrome P450 3A4 = Cytochrome P450 3A4 (Homo sapiens, UniProt P08684); experiment: Inhibition of CYP3A4 (unknown origin); format: ADME
Cytochrome P450 3A4, sequence (P08684 whole entry): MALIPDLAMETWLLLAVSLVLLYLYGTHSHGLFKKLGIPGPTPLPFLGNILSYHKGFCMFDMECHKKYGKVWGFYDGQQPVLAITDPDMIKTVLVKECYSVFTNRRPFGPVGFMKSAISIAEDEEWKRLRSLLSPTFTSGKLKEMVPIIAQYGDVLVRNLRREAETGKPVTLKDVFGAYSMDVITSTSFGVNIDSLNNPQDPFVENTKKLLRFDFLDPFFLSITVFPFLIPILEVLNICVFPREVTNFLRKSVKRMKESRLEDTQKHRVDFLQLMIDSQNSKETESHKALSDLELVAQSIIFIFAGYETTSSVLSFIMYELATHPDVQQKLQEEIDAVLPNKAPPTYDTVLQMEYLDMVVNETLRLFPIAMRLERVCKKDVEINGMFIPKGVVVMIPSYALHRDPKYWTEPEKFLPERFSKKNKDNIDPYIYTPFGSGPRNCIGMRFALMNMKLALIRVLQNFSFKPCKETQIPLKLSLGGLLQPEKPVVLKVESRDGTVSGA

[14] = Drug metabolism in rat hepatic microsomes; format: ADME, Microsome; conditions: liver microsomes, read-out: Drug metabolism
[15] = Drug metabolism in human hepatic microsomes; format: ADME, Microsome; conditions: liver microsomes, read-out: Drug metabolism
[16] = Aqueous solubility of the compound at pH 6; format: physicochemical; conditions: aqueous medium

T1 sequence (P35408 whole entry): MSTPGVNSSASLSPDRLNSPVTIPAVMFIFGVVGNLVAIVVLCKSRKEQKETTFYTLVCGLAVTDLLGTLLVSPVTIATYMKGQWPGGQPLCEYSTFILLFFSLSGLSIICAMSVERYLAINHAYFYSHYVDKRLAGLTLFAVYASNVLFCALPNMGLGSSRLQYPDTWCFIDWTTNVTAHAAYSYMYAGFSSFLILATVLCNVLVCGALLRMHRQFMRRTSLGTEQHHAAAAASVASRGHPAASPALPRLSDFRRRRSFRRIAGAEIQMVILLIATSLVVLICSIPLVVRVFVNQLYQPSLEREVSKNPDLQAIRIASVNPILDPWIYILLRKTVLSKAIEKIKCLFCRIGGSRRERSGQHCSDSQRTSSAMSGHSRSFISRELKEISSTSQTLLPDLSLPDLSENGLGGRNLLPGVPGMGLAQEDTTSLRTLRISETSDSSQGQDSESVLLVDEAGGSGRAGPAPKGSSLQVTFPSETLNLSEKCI

Structure (SMILES): Cc1ccc(C(=O)O)c(C)c1NC(=O)c1cc(-c2ccccc2)cc2ccccc12
- Ki [1]: 6.72 nM
- IC50 [2]: 5.65 nM
- IC50 [3]: 577 nM

Structure (SMILES): Cc1ccc(C(=O)O)c(C)c1NC(=O)c1cc(-c2cccc(CO)c2)nc2ccccc12
- Ki [1]: 17 nM
- IC50 [2]: 5.2 nM
- IC50 [3]: 312 nM
- Ratio IC50 [4]: > 5

Structure (SMILES): Cc1ccc(C(=O)O)c(C)c1NC(=O)c1cc(-c2cccc(CO)c2)cc2ccccc12
- Ki [1]: 1.98 nM
- IC50 [2]: 2.42 nM
- IC50 [3]: 6.2 nM
- Ratio IC50 [4]: > 250
- metabolised at 0.5 h [5]: < 1%
- clearance [6]: 23.8 mL/min/kg
- Cmax [7]: 85.7 ng/mL
- Tmax [8]: 15 min
- bioavailability [9]: 6%
- Ratio [10]: 33

Structure (SMILES): Cc1ccc(C(=O)O)c(C)c1NC(=O)c1cc(-c2cccc(Cl)c2)cc2ccccc12
- Ki [1]: 3.49 nM
- IC50 [2]: 3.62 nM
- IC50 [3]: 243 nM
- metabolised at 0.5 h [5]: 7%
- clearance [6]: 1.9 mL/min/kg
- Cmax [7]: 10900 ng/mL
- Tmax [8]: 60 min
- bioavailability [9]: 100%
- Ratio [10]: 104
- IC50 [11]: > 25000 nM
- Ki [11]: > 19500 nM
- IC50 [12]: 3700 nM
- Ki [12]: 2800 nM
- IC50 [13]: > 25000 nM
- Ki [13]: > 17500 nM
- IC50 (Cytochrome P450 1A2): > 10000 nM
- IC50 (Cytochrome P450 2B6): > 10000 nM
- IC50 (Cytochrome P450 2C19): > 10000 nM
- IC50 (Cytochrome P450 2C8): > 10000 nM
- IC50 (Cytochrome P450 2C9): > 10000 nM
- IC50 (Cytochrome P450 2D6): > 10000 nM
- IC50 (Cytochrome P450 3A4): > 10000 nM

Structure (SMILES): Cc1cccc(C)c1NC(=O)c1cc(-c2ccccc2)nc2ccccc12
- Ki [1]: 512 nM
- IC50 [2]: 128 nM
- IC50 [3]: > 30000 nM
- metabolised [14]: 64%
- metabolised [15]: 71%
- solubility [16]: < 1 µg/mL

Structure (SMILES): Cc1cc(C(=O)O)cc(C)c1NC(=O)c1cc(-c2cccc(CO)c2)cc2ccccc12
- Ki [1]: 3.54 nM
- IC50 [2]: 1.11 nM
- IC50 [3]: 136 nM

Structure (SMILES): CCc1nc2c(C)nc(C)cc2n1-c1ccc(CCNC(=O)NS(=O)(=O)c2ccc(C)cc2)cc1 [GRAPIPRANT]
- IC50 [3]: 1520 nM
- metabolised [14]: 5%
- metabolised [15]: 2%
- solubility [16]: 977 µg/mL (≈ 1990 µM)

Structure (SMILES): Cc1cc(C(=O)O)cc(C)c1NC(=O)c1cc(-c2ccccc2)cc2ccccc12
- Ki [1]: 8.04 nM
- IC50 [2]: 3.48 nM
- IC50 [3]: 623 nM

Structure (SMILES): Cc1cc(C(=O)O)cc(C)c1NC(=O)c1cc(-c2ccccc2)nc2ccccc12
- Ki [1]: 39.2 nM
- IC50 [2]: 11.2 nM
- IC50 [3]: 1980 nM

Structure (SMILES): Cc1cccc(C)c1NC(=O)c1cc(-c2ccc(C(=O)O)cc2)nc2ccccc12
- Ki [1]: > 19200 nM
- IC50 [2]: > 25000 nM
- IC50 [3]: > 30000 nM

Structure (SMILES): Cc1cc(C(=O)O)cc(C)c1NC(=O)c1cc(-c2cccc(CO)c2)nc2ccccc12
- Ki [1]: 52.3 nM
- IC50 [2]: 3.08 nM
- IC50 [3]: 501 nM
- metabolised at 0.5 h [5]: < 1%
- clearance [6]: 59.6 mL/min/kg
- Cmax [7]: 42.3 ng/mL
- Tmax [8]: 15 min
- bioavailability [9]: 3%
- Ratio [10]: 0.2
